Assay type in all cases: functional
The test system of experiment [1] is Pseudomonas aeruginosa. Nature of the experiment: Antibacterial activity against Pseudomonas aeruginosa assessed as inhibition of bacterial growth after 24 hrs by microbroth dilution method. Summed up: (§1)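 Bacterial inoculum set to 1×10^5 CFU with sterile saline. Test agents and reference drugs, from DMSO stocks, diluted in Mueller-Hinton broth to 512, 256, 128, 64, 32, 16, 8, 4, 2, 1 and 0.5 µg/mL. Inoculated dilutions incubated 37 °C for 24 h.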
(Broth dilution looks for growth in wells or tubes with falling amounts of substance.)

Experiment [2] deals with Escherichia coli. The experiment can be described thus: Antibacterial activity against Escherichia coli ATCC 25922 assessed as inhibition of bacterial growth after 24 hrs by microbroth dilution method. Summed up: as §1
Experiment [3] concerns Acinetobacter baumannii. Nature of the experiment: Antibacterial activity against Acinetobacter baumannii assessed as inhibition of bacterial growth after 24 hrs by microbroth dilution method. Summed up:
as §1

The subject of experiment [4] is Staphylococcus aureus. The experiment can be described thus: Antibacterial activity against Staphylococcus aureus ATCC 25923 assessed as inhibition of bacterial growth after 24 hrs by microbroth dilution method. Summed up:
as §1

For experiment [5], the system named is Enterococcus faecalis. The experiment can be described thus: Antibacterial activity against Enterococcus faecalis assessed as inhibition of bacterial growth after 24 hrs by microbroth dilution method. Summed up:
as §1

Experiment [6] deals with Staphylococcus aureus. Nature of the experiment: Antibacterial activity against Staphylococcus aureus assessed as inhibition of bacterial growth after 24 hrs by microbroth dilution method. Summed up:
as §1

The test system of experiment [7] is Pseudomonas aeruginosa. The experiment can be described thus: Antibacterial activity against Pseudomonas aeruginosa ATCC 27853 assessed as inhibition of bacterial growth after 24 hrs by microbroth dilution method. A digest of the protocol:
as §1

Experiment [8] concerns Staphylococcus aureus. The experiment can be described thus: Antibacterial activity against methicillin resistant Staphylococcus aureus assessed as inhibition of bacterial growth after 24 hrs by microbroth dilution method. Summed up: (§2)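 Inoculum adjusted in sterile saline to 1×10^5 CFU. Compounds dissolved in DMSO as stock, then diluted in Mueller-Hinton broth as a two-fold series from 512 to 0.5 µg/mL (11 levels). Inoculated dilutions incubated at 37 °C for 24 h, and the MIC recorded.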

For experiment [9], the system named is Escherichia coli. Nature of the experiment: Antibacterial activity against Escherichia coli assessed as inhibition of bacterial growth after 24 hrs by microbroth dilution method. Summed up:
as §1

Experiment [10] has as its system Staphylococcus aureus. The experiment can be described thus: Antibacterial activity against Staphylococcus aureus ATCC 29213 assessed as inhibition of bacterial growth after 24 hrs by microbroth dilution method. A digest of the protocol: as §2
The subject of experiment [11] is Klebsiella pneumoniae. The experiment can be described thus: Antibacterial activity against Klebsiella pneumoniae assessed as inhibition of bacterial growth after 24 hrs by microbroth dilution method. Summed up: as §1
Experiment [12] relates to Staphylococcus aureus. Nature of the experiment: Potency index, ratio of norfloxacin MIC to compound MIC for antibacterial activity against Staphylococcus aureus incubated for 24 hrs by microbroth dilution method.

≈ marks a conversion by molar mass, not a printed value.

As a reminder, the MIC is the lowest concentration found to suppress growth. For the compound `O=C1c2cccc(O)c2C(=O)c2c(O)cc(CSc3nc4ccccc4[nH]3)cc21`, the minimal inhibitory concentration (MIC) turned out to be 128 µg/mL (≈ 318 µM) in experiment [1]; 128 µg/mL (≈ 318 µM) in [2]; 16 µg/mL (≈ 39.8 µM) in [3]; 128 µg/mL (≈ 318 µM) in experiment [4]; 32 µg/mL (≈ 79.5 µM) in experiment [5]; 4 µg/mL (≈ 9.94 µM) in experiment [6]. Also, the minimum inhibitory concentration (MIC) in [7] was determined as 64 µg/mL (≈ 159 µM); in experiment [8], 32 µg/mL (≈ 79.5 µM); in [9], 64 µg/mL (≈ 159 µM); in experiment [10] it was 16 µg/mL (≈ 39.8 µM); in experiment [11] it was 64 µg/mL (≈ 159 µM).

With `Cc1ncc([N+](=O)[O-])n1Cc1cc(O)c2c(c1)C(=O)c1cccc(O)c1C2=O`, the MIC was found to be 64 µg/mL (≈ 169 µM) in [1]; 64 µg/mL (≈ 169 µM) in [2]; 32 µg/mL (≈ 84.4 µM) in experiment [3]; 16 µg/mL (≈ 42.2 µM) in [4]; 128 µg/mL (≈ 337 µM) in experiment [5]; 4 µg/mL (≈ 10.5 µM) in experiment [6]. Besides, the minimal inhibitory concentration (MIC) in experiment [7] was 32 µg/mL (≈ 84.4 µM); in experiment [8], 64 µg/mL (≈ 169 µM); in experiment [9], 128 µg/mL (≈ 337 µM); in experiment [10] it was 128 µg/mL (≈ 337 µM); in experiment [11] it was 128 µg/mL (≈ 337 µM). In experiment [12], the Ratio turned out to be 2.

Regarding `O=C1c2cccc(O)c2C(=O)c2c(O)cc(Cn3ccnc3[N+](=O)[O-])cc21`, the minimal inhibitory concentration (MIC) in experiment [1] was found to be 64 µg/mL (≈ 175 µM); in [2], 32 µg/mL (≈ 87.6 µM); in experiment [3], 64 µg/mL (≈ 175 µM); in experiment [4] it was 32 µg/mL (≈ 87.6 µM); in experiment [5], 32 µg/mL (≈ 87.6 µM); in [6], 32 µg/mL (≈ 87.6 µM). In addition, the MIC came out at 64 µg/mL (≈ 175 µM) in [7]; 32 µg/mL (≈ 87.6 µM) in [8]; 64 µg/mL (≈ 175 µM) in experiment [9]; 32 µg/mL (≈ 87.6 µM) in experiment [10]; 64 µg/mL (≈ 175 µM) in [11].

Turning to `O=C1c2cccc(O)c2C(=O)c2c(O)cc(Cn3nnc4ccccc43)cc21`, the MIC in experiment [1] is 128 µg/mL (≈ 345 µM); in [2] it was 32 µg/mL (≈ 86.2 µM); in experiment [3] it was 16 µg/mL (≈ 43.1 µM); in experiment [4], 256 µg/mL (≈ 689 µM); in experiment [5] it was 32 µg/mL (≈ 86.2 µM); in [6], 128 µg/mL (≈ 345 µM). Besides, the minimum inhibitory concentration (MIC) came out at 64 µg/mL (≈ 172 µM) in [7]; 32 µg/mL (≈ 86.2 µM) in experiment [8]; 128 µg/mL (≈ 345 µM) in experiment [9]; 32 µg/mL (≈ 86.2 µM) in experiment [10]; 128 µg/mL (≈ 345 µM) in experiment [11].

`CCn1cc(C(=O)O)c(=O)c2cc(F)c(N3CCNCC3)cc21` [NORFLOXACIN]: the MIC in experiment [1] was found to be 8 µg/mL (≈ 25.1 µM); in [2], 8 µg/mL (≈ 25.1 µM); in experiment [3] it was 0.5 µg/mL (≈ 1.57 µM); in experiment [4], 1 µg/mL (≈ 3.13 µM); in [5] it was 32 µg/mL (≈ 100 µM); in experiment [6], 8 µg/mL (≈ 25.1 µM). Besides, the MIC stood at 2 µg/mL (≈ 6.26 µM) in [7]; 8 µg/mL (≈ 25.1 µM) in experiment [8]; 16 µg/mL (≈ 50.1 µM) in experiment [9]; 1 µg/mL (≈ 3.13 µM) in experiment [10]; 4 µg/mL (≈ 12.5 µM) in [11].

Regarding `O=C1c2cccc(O)c2C(=O)c2c(O)cc(Cn3cncn3)cc21`, the minimum inhibitory concentration (MIC) in experiment [1] came out at 32 µg/mL (≈ 99.6 µM); in experiment [2], 64 µg/mL (≈ 199 µM); in experiment [3], 32 µg/mL (≈ 99.6 µM); in experiment [4] it was 16 µg/mL (≈ 49.8 µM); in experiment [5] it was 128 µg/mL (≈ 398 µM); in [6], 8 µg/mL (≈ 24.9 µM). In addition, the MIC in [7] was found to be 32 µg/mL (≈ 99.6 µM); in experiment [8] it was 32 µg/mL (≈ 99.6 µM); in experiment [9] it was 64 µg/mL (≈ 199 µM); in [10] it was 32 µg/mL (≈ 99.6 µM); in experiment [11], 64 µg/mL (≈ 199 µM).

Consider `CCc1nc2ccccc2n1Cc1cc(O)c2c(c1)C(=O)c1cccc(O)c1C2=O`, for which the minimal inhibitory concentration (MIC) was determined as 64 µg/mL (≈ 161 µM) in [1]; 32 µg/mL (≈ 80.3 µM) in [2]; 64 µg/mL (≈ 161 µM) in experiment [3]; 128 µg/mL (≈ 321 µM) in experiment [4]; 16 µg/mL (≈ 40.2 µM) in experiment [5]; 64 µg/mL (≈ 161 µM) in experiment [6]. The minimal inhibitory concentration (MIC) in experiment [7], in [8], in [9], in [10] and in experiment [11] was 64 µg/mL (≈ 161 µM) in each case.

As to `Cc1nnnn1Cc1cc(O)c2c(c1)C(=O)c1cccc(O)c1C2=O`, the minimal inhibitory concentration (MIC) is 128 µg/mL (≈ 381 µM) in [1]; 64 µg/mL (≈ 190 µM) in [2]; 32 µg/mL (≈ 95.2 µM) in experiment [3]; 64 µg/mL (≈ 190 µM) in experiment [4]; 16 µg/mL (≈ 47.6 µM) in experiment [5]; 16 µg/mL (≈ 47.6 µM) in [6]. For the same compound, the MIC in experiment [7] was determined as 32 µg/mL (≈ 95.2 µM); in experiment [8], 32 µg/mL (≈ 95.2 µM); in [9] it was 64 µg/mL (≈ 190 µM); in experiment [10], 64 µg/mL (≈ 190 µM); in [11] it was 64 µg/mL (≈ 190 µM).

In the case of `Cn1nnnc1SCc1cc(O)c2c(c1)C(=O)c1cccc(O)c1C2=O`, the minimum inhibitory concentration (MIC) amounted to 64 µg/mL (≈ 174 µM) in experiment [1]; 64 µg/mL (≈ 174 µM) in experiment [2]; 64 µg/mL (≈ 174 µM) in experiment [3]; 16 µg/mL (≈ 43.4 µM) in [4]; 128 µg/mL (≈ 347 µM) in experiment [5]; 8 µg/mL (≈ 21.7 µM) in experiment [6]. In addition, the minimum inhibitory concentration (MIC) in experiment [7] came out at 64 µg/mL (≈ 174 µM); in [8], 32 µg/mL (≈ 86.9 µM); in experiment [9], 128 µg/mL (≈ 347 µM); in [10], 32 µg/mL (≈ 86.9 µM); in experiment [11], 128 µg/mL (≈ 347 µM). Besides, the Ratio in experiment [12] is 2.

The record behind these values is ChEMBL document CHEMBL4732030, “Aloe-emodin derived azoles as a new structural type of potential antibacterial agents: design, synthesis, and evaluation of the action on membrane, DNA, and MRSA DNA isomerase” (RSC Med Chem, 2021).
